Reference: article PMC10962275 (Pharmacological research, 2024)
≈ marks a conversion by molar mass, not a printed value. Like-named read-outs stand apart in the source and are kept apart here.

Legend:
Ref-1 = Ref-1 (Homo sapiens, UniProt P27695); assay: Redox EMSA; assay type: biochemical
APE1 = APE1 (Homo sapiens, UniProt P27695); assay: Kinetic fluorescence based APE1 endonuclease; assay type: biochemical
Procedure, shortened: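 Recombinant APE1 at 0.07–0.1 nM, tuned before each run for a linear signal, cleaves a double-stranded oligo with a 6-FAM-labelled strand carrying a tetrahydrofuran AP-site mimic and a DABCYL-quenched complement. Read 495/530 over a 5 min kinetic read at 37 °C. A known repair inhibitor serves as reference, also at 20 μM.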

NFκB [1] = assay: NFκB-driven luciferase reporter assay, NF90-8 cells; assay type: cell-based; settings: Homo sapiens, 24 h, read-out: NFκB Luciferase 24 hr EC50±SE (μM)
Procedure, shortened: (§1)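 Pa03C and NF90–8 cells carrying an NFκB-driven GFP-luciferase reporter, checked for induction by TNF-α. Seeded, then treated 24 h later with increasing test compound doses in 5% FBS medium for 24 h. Luciferase measured by One-Glo, with parallel alamarBlue viability. Mean ± SEM, n > 2 biological repeats.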

NFκB [2] = assay: NFκB-driven luciferase reporter assay, Pa03C cells; assay type: cell-based; settings: Homo sapiens, 24 h, read-out: NFκB Luciferase 24 hr EC50 ± SE (μM)
Procedure, shortened: as §1

HIF1α [3] = assay: HIF1α-driven luciferase reporter assay, NF90-8 cells, 1% hypoxia; assay type: cell-based; settings: Homo sapiens, 24 h, read-out: HIF1α Luciferase 24 hr EC50±SE (μM)
Procedure, shortened: as §1, with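 “a HIF1α-driven” for “an NFκB-driven”, “hypoxia.” for “TNF-α.”, “h under 1% hypoxia.” for “h.”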

HIF1α [4] = assay: HIF1α-driven luciferase reporter assay, Pa03C cells, 1% hypoxia; assay type: cell-based; settings: Homo sapiens, 24 h, read-out: HIF1α Luciferase 24 hr EC50 ± SE (μM)
Procedure, shortened: as §1, with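 “a HIF1α-driven” for “an NFκB-driven”, “hypoxia.” for “TNF-α.”, “h under 1% hypoxia.” for “h.”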

NFκB [5] = assay: NFκB luciferase reporter assay; assay type: cell-based, human; settings: for IC50: Homo sapiens, Pa03C, read-out: NFκB (IC50 mM)
Procedure, shortened: as §1

NFκB and HIF1α = assay: Ref-1-regulated transcription factor driven luciferase activity; assay type: cell-based, human; settings: Pa03C and NF90–8 cells, 24 h
Pa03C cells [6] = assay: 3D co-culture spheroid assay, tumor cells; assay type: cell-based; settings: Homo sapiens; for EC50: read-out: 3D tumor(Pa03C) EC50 (mM); for IC50: read-out: cell killing effect in the 3D spheroid assay
CAF19 cells = assay: 3D co-culture spheroid assay, CAFs; assay type: cell-based; settings: Homo sapiens, Pa03C, read-out: 3D CAF19 EC50 (mM)
Procedure, shortened: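 Pa03C (TdTomato-labelled) and CAF19 (EGFP-labelled) plated together at 1:4 in ultra-low-attachment plates to form spheroids. Treated on days 4, 8 and 12 with rising test compound levels in medium containing 5% serum and 3% growth-factor-reduced Matrigel. Fluorescence intensity read by high-content imaging on days 4, 8, 12 and 14. Mean ± SE, n > 3.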

[7] = Phase 1 metabolic stability, human liver microsomes; assay type: in vitro ADME; settings: pH 7.4
Procedure, shortened: (§2)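 Test compound (1 μM) dried under nitrogen, then mixed with human or mouse liver S9 or microsomes (20 mg/mL stock) in phosphate buffer pH 7.4 with 5 mM MgCl2. Reaction started with NADPH (4 mM stock), shaken at 400 rpm. Sampled at 0, 5, 10, 20, 40 and 60 min and quenched with ice-cold acetonitrile; analysed by HPLC.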

[8] = Phase 1 metabolic stability, mouse liver microsomes; assay type: in vitro ADME; settings: pH 7.4
Procedure, shortened: as §2

[9] = Phase 1 metabolic stability, human liver S9; assay type: in vitro ADME; settings: liver S9, pH 7.4
Procedure, shortened: as §2

[10] = Phase 1 metabolic stability, mouse liver S9; assay type: in vitro ADME; settings: liver S9, pH 7.4
Procedure, shortened: as §2

[11] = Plasma stability, human plasma; assay type: in vitro ADME
Procedure, shortened: (§3)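 Human or mouse plasma pre-warmed to 37 °C and added to dried test compound (1 μM) held on a 37 °C heat block. Stopped with cold acetonitrile at 0, 5, 10, 20, 40 and 60 min. Processed samples reconstituted in acetonitrile and analysed by HPLC.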

[12] = Plasma stability, mouse plasma; assay type: in vitro ADME
Procedure, shortened: as §3

Thermodynamic solubility = assay type: physicochemical; settings: thermodynamic from solid; for solubility thermodynamic at 24 h: 37 °C; for solubility thermodynamic: phosphate buffer, pH 6.8, aqueous buffer
[13] = CaCO2 bidirectional permeability; assay type: in vitro ADME; settings: human, Caco-2
In vivo PK in mouse = settings: plasma; for clearance: iv; for AUC(0-inf) / Cmax / half-life: po, 25 mg/kg
Ref-1 (39–318/C138A) [14] = molecular target: T1, Ref-1 (39–318/C138A) (Homo sapiens, UniProt P27695, C138A); assay: WaterLOGSY NMR; assay type: binding; settings: 20 μM Ref-1, 200 μM compound
Procedure, shortened: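 WaterLOGSY spectra acquired with 1.5 s mixing time, 128 scans, 10 ppm sweep width, 1.58 s acquisition time and 5 s relaxation delay. Data multiplied by an exponential function with 1 Hz line broadening before Fourier transformation.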

[15] = Chemical stability in enabling vehicle PKT; assay type: physicochemical
NF90–8 cells = assay: Mitochondrial plate-based assay; assay type: cell-based, human; settings: APX2051 at 10 μM, APX3330 at 50 μM
Procedure, shortened: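 Biolog S-1 Mitoplates activated with Assay Mix for at least 60 min at 37 °C. NF90–8 cells treated 24 h, then collected, counted, resuspended in kit buffer and plated at 5 × 10^4 cells/well. Read kinetically at 590 nm every 5 min for 4 h at 37 °C. Mean ± SEM, n = 2; 2-way ANOVA.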

[16] = Phase 2 metabolic stability, human liver S9; assay type: in vitro ADME
Procedure, shortened: (§4)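 Test compound (1 μM) dried under nitrogen, then incubated with human or mouse liver S9 in UGT reaction mix, shaken at 400 rpm. Stopped with ice-cold acetonitrile at 0, 5, 10, 20, 40 and 60 min. Temazepam internal standard added, then centrifuged; supernatant dried and reconstituted in acetonitrile for HPLC.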

[17] = Phase 2 metabolic stability, mouse liver S9; assay type: in vitro ADME
Procedure, shortened: as §4

Ref-1 (39–318/C138A) [18] = molecular target: T1, Ref-1 (39–318/C138A); settings: ref [25]; cited from earlier work
progressing solid tumors = settings: phase I clinical trial, ref [34]–[36]; cited from earlier work
[19] = preclinical models; cited from earlier work
NF90–8 and Pa03C cells = assay: Cell viability; assay type: cell-based, human; settings: alamar blue, 24 h
Pa03C cells [20] = assay: NADP/NADPH assay; assay type: cell-based, human; settings: 6 h
[21] = FaSSGF, fassgf or other biorelevant

APE1, sequence (P27695 whole entry): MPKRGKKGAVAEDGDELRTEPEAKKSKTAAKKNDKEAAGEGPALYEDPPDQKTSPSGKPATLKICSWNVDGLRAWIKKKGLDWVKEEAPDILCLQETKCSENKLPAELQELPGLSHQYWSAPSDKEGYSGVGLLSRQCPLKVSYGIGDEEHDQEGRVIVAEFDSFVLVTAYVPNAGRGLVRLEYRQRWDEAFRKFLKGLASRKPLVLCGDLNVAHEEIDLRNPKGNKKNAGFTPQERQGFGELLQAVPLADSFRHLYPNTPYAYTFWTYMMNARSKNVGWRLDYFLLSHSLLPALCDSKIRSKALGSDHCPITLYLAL
T1 sequence (P27695 39-318 C138A): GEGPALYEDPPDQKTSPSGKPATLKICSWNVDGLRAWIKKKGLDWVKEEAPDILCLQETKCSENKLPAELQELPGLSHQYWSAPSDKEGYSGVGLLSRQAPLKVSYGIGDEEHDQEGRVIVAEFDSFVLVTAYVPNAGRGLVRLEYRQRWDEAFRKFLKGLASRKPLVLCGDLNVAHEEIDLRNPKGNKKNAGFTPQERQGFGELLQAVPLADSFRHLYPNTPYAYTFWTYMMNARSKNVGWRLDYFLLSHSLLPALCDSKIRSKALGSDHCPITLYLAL
Ref-1, sequence (P27695 whole entry): as the sequence (P27695 whole entry) above

DNA Repair (APE1)	EC50 (NFκB [1]) [µM]	EC50 (NFκB [2]) [µM]	EC50 (HIF1α [3]) [µM]	EC50 (Pa03C cells [6]) [mM]	EC50 (CAF19 cells) [mM]	CLint scaled at 1 µM [7] [mL/min/kg]	CLint scaled at 1 µM [8] [mL/min/kg]	CLint scaled at 1 µM [9] [mL/min/kg]	CLint scaled at 1 µM [10] [mL/min/kg]	half-life at 1 µM [11] [h]	half-life at 1 µM [12] [h]	solubility thermodynamic at 24 h (Thermodynamic solubility; [21]) [µg/mL]	solubility thermodynamic at 24 h (Thermodynamic solubility; FaSSIF) [µg/mL]	solubility thermodynamic at 24 h (Thermodynamic solubility; FeSSIF) [µg/mL]	Papp A→B [13] [×10⁻⁶ cm/s]	clearance (In vivo PK in mouse) [mL/min]	AUC(0-inf) (In vivo PK in mouse) [ng·h/mL]	Cmax (In vivo PK in mouse) [ng/mL]	half-life (In vivo PK in mouse) [h]	SMILES	further results
Neg.	5.1 ± 0.3	18.8 ± 1.35	14.3 ± 0.25	0.0046	0.0078	4.3	19.3	2.9	7.9	2.72	0.567	95 (≈ 267 µM)	198 (≈ 557 µM)	558 (≈ 1570 µM)	33.7	0.683	113	27	1.8	CCC/C(=C\C1=C(OC)C(=O)c2ccccc2C1=O)C(=O)N(CC)CC [APX2009, (E)‐N,N‐diethyl‐2‐[(3‐methoxy‐1,4‐dioxo‐1,4‐dihydronaphthalen‐2-yl)methylidene]pentanamide]	IC50 (Ref-1): < 1 µM; EC50 (HIF1α [4]): 14.5 ± 1.06 µM; IC50 (NFκB [5]): 0.0051 mM; reduction in both NFκB and HIF1α activity: fold lower doses compared to APX3330 (NFκB and HIF1α): 2 – 11 fold; IC50 (Pa03C cells [6]): 4.3 µM; solubility thermodynamic (Thermodynamic solubility): 94 µg/mL (≈ 264 µM); efflux ratio [13]: 0.75; peaks in waterLOGSY difference spectra (Ref-1 (39–318/C138A) [14]): consistent with interactions with Ref-1; chemical stability in PKT vehicle, stressed ([15]; 60 °C for 4 h): formation of significant amount of the hydroquinone (HQ) of APX2053; chemical stability in PKT vehicle ([15]; room temperature after four days): acceptable stability
Neg.	33.7 ± 2.81	54.5 ± 1.97	55.1 ± 0.44	> 0.02	> 0.02	31.8	67.4	4.4	14.2	8.48	1.57	1 (≈ 2.64 µM)	671 (≈ 1770 µM)	448 (≈ 1180 µM)	5.2	0.00833	77900	8820	3.8	CCCCCCCCC/C(=C\C1=C(C)C(=O)C(OC)=C(OC)C1=O)C(=O)O [APX3330, reference compound]	EC50 (HIF1α [4]): 60.2 ± 4.13 µM; IC50 (NFκB [5]): 0.0393 mM; inhibition of mitochondrial function (NF90–8 cells): minimal effects; CLint scaled at 1 µM [16]: 5.6 mL/min/kg; CLint scaled at 1 µM [17]: 21.6 mL/min/kg; solubility thermodynamic (Thermodynamic solubility): 496 µg/mL (≈ 1310 µM); peaks in waterLOGSY difference spectra (Ref-1 (39–318/C138A) [18]): consistent with interactions with Ref-1; response rate (progressing solid tumors): 32%; potency in cell-based proliferation assays [19]: 50 to 75 µM
Slight. Inhib.	–	–	–	0.0161	0.0143	2.3	19	1.9	34.6	0.417	2.2	760 (≈ 2230 µM)	1010 (≈ 2960 µM)	1200 (≈ 3510 µM)	39.7	0.0217	25400	5700	2.1	CCC/C(=C\C1=C(O)C(=O)c2ccccc2C1=O)C(=O)N(CC)CC [APX2053, (E)-N,N-diethyl-2-((3-hydroxy-1,4-dioxo-1,4-dihydronaphthalen-2-yl)methylene)pentanamide]	NFκB activity (NFκB [5]; NF90–8 and Pa03C, any of the doses tested): do not decrease; blocking Ref-1 activated TF activity (for NFκB) (NFκB [5]; tested up to 40 μM): ineffective; cell viability of reporter cells (NF90–8 and Pa03C cells): do not decrease the NFκB activity or affect cell viability; NADPH levels (ratio of NADPH/NADPt) (Pa03C cells [20]): does not show reduced NADPH levels; IC50 (Pa03C cells [6]): 16 µM; efflux ratio [13]: 1; peaks in waterLOGSY difference spectra (Ref-1 (39–318/C138A) [14]): consistent with interactions with Ref-1
–	–	–	–	–	–	–	–	–	–	–	–	–	–	–	–	–	–	–	–	CC(=O)Nc1sc2c(c1-c1nc3ccccc3s1)CCN(C(C)C)C2 [ARi3, reference compound]	decrease of Ref-1 endonuclease activity (APE1; 20 μM, positive control): 63%
